Test results taken from ChEMBL document CHEMBL6083205, “A comprehensive apoptotic assessment of niloticin in cervical cancer cells: a tirucallane-type triterpenoid from Aphanamixis polystachya (Wall.) Parker” (RSC Med Chem, 2024).
Activity calls are given as the source filed them. The calls are words filed in the database; no cut-off is given here.

Experiments:
HeLa [1] = assay: Antimetastatic activity in human HeLa cells assessed as inhibition of cell migration at 3 to 6 uM measured after 24 to 48 hrs by scratch wound assay; format: functional, cell-based; conditions: dose 3-6 µM, time 24-48 hrs
Outline: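 HeLa monolayer formed 24 h after seeding, scratched with a pipette tip and washed with PBS; treated at 3 and 6 μM, untreated cells as control; wound imaged at 0, 24 and 48 h; percentage wound closure/area measured by image analysis.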

HeLa [2] = assay: Induction of cell cycle arrest in human HeLa cells assessed as proportion of cell accumulation at G2 phase at 11 uM by propidium iodide staining based flow cytometry (reference value: 8.7%); format: functional
HeLa [3] = assay: Induction of cell cycle arrest in human HeLa cells assessed as proportion of cell accumulation at G1 phase at 7 uM by propidium iodide staining based flow cytometry (reference value: 67.7%); format: functional
HeLa [4] = assay: Induction of cell cycle arrest in human HeLa cells assessed as downregulation of Cdc25 protein expression at 7 to 11 uM by western blot analysis; format: functional, cell-based; conditions: dose 7-11 µM
Outline: (§1)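 Protein extracted from treated and untreated HeLa, BCA-quantified and normalised; SDS-PAGE, PVDF transfer, 5% skim milk block; primary antibodies 18 h at 4 °C, HRP secondary; chemiluminescent detection of Cdk-2, cyclin A2, cyclin B1, Cdc-25 with β-actin loading control.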

HeLa [5] = assay: Induction of apoptosis in human HeLa cells assessed as DNA fragmentation by measuring CH-deformation with enhanced peak at 1420 to 1440 cm^-1 at 7 to 11 uM incubated for 24 hrs by surface-enhanced Raman spectroscopic analysis; format: functional, cell-based; conditions: dose 7-11 µM
Outline: (§2)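 DNA isolated from control and 7 or 11 μM-treated HeLa, mixed 8:2 with 40–45 nm gold nanoparticles as SERS substrate, 10 min incubation; confocal Raman with 633 nm laser at 5 mW, 600 g/mm grating, 3 cm−1 resolution, 3 accumulations of 5 s integration.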

HeLa [6] = assay: Induction of apoptosis in human HeLa cells assessed as fold increase in caspase-3 activation at 7 to 11 uM by fluorometric assay relative to control; format: functional; conditions: dose 7-11 µM
Outline: (§3)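 HeLa seeded at 3 × 10^6 in 6-well plates, treated at 7 and 11 μM; caspase-3, -8 and -9 activity each measured by fluorometric kit per manufacturer's protocol; fluorescence read at ex 400 nm / em 505 nm; fold change versus control; mean ± SD.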

HeLa [7] = assay: Induction of cell cycle arrest in human HeLa cells assessed as proportion of cell accumulation at subG0 phase at 11 uM by propidium iodide staining based flow cytometry (reference value: 7.6%); format: functional
HeLa [8] = assay: Induction of apoptosis in human HeLa cells assessed as increase in number of cells with condensed nucleic acids at 7 to 11 uM incubated for 24 hrs by Hoechst 33342 staining based fluorescence light microscopy; format: functional, cell-based; conditions: dose 7-11 µM
Outline: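 HeLa, 7 × 10^3 cells/well, treated 24 h at 7 and 11 μM; stained with Hoechst 33342 (1 μg mL−1 in PBS); condensed nuclei imaged through DAPI filter on inverted fluorescence microscope.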

[9] = Cytotoxicity against human MCF-10A cells assessed as inhibition of cell growth incubated for 24 hrs by MTT assay; format: toxicity, cell-based
Outline: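 Non-tumorigenic breast epithelial line grown in MEGM with 5% horse serum at 37 °C and 5% CO2. Plated at 8 × 10^3 cells per well and treated 24 h later for 24 h at 5–100 μM. MTT (0.5 mg/mL in HBSS) was applied for 2–4 h at 37 °C in the dark, then DMSO. Read at 570 nm for IC50.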

HeLa [10] = assay: Induction of apoptosis in human HeLa cells assessed as cells with compromised membrane by measuring increase in red fluorescence intensity at 7 to 11 uM by acridine orange/ethidium bromide dual staining based fluorescence microscopy; format: functional, cell-based; conditions: dose 7-11 µM
Outline: (§4)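 HeLa exposed to 7 and 11 μM versus untreated control; live/dead staining either with acridine orange–ethidium bromide dual stain (fluorescence, FITC filter) or with APOPercentage dye (pink uptake, brightfield); imaged on inverted microscope.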

HeLa [11] = assay: Induction of apoptosis in human HeLa cells assessed as proportion of early apoptotic cells at 11 uM by AnnexinV-FITC/PI staining based FACS analysis (reference value: 4.5%); format: functional
PANC-1 = assay: Antiproliferative activity against human PANC-1 cells assessed as inhibition of cell growth incubated for 24 hrs by MTT assay; format: functional, cell-based; conditions: PANC-1, 24 h
Outline: (§5)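 Cells kept in DMEM with 10% FBS and 1% antibiotic-antimycotic at 37 °C and 5% CO2. Seeded at 8 × 10^3 cells per 100 μL and left 24 h, then exposed 24 h to 5, 10, 20, 50 or 100 μM. MTT at 0.5 mg/mL in HBSS was added for 2–4 h at 37 °C in the dark. Formazan was dissolved in DMSO, A570 was read, and IC50 was derived.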

HeLa [12] = assay: Induction of cell cycle arrest in human HeLa cells assessed as proportion of cell accumulation at S phase at 11 uM by propidium iodide staining based flow cytometry (reference value: 15.9%); format: functional
HeLa [13] = assay: Induction of apoptosis in human HeLa cells assessed as DNA fragmentation at 7 to 11 uM incubated for 24 hrs by ethidium bromide staining based agarose gel electrophoresis analysis; format: functional, cell-based; conditions: dose 7-11 µM
Outline: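 HeLa treated at 7 and 11 μM; genomic DNA isolated by kit, quantified by nanodrop and normalised; run on 0.8% agarose at 80 V, stained with ethidium bromide; laddering imaged by gel documentation.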

HeLa [14] = assay: Inhibition of colony formation in human HeLa cells assessed as decrease in number of colonies formed at 3 to 6 uM incubated for 9 days by crystal violet staining based microscopic analysis; format: functional, cell-based; conditions: dose 3-6 µM, time 9.0 day
Outline: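 HeLa seeded at 1 × 10^3 cells in 6-well plates; after attachment treated at 3 and 6 μM and grown 9 days at 37 °C; fixed in 70% methanol, stained with 0.3% crystal violet, PBS-washed; colonies imaged and counted by image analysis.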

SiHa = assay: Antiproliferative activity against human SiHa cells assessed as inhibition of cell growth incubated for 24 hrs by MTT assay; format: functional, cell-based
Outline: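 Cervical squamous carcinoma cells were seeded at 8 × 10^3 cells per 100 μL and incubated 24 h before compound was added (5–100 μM). After 24 h exposure, cells were washed and given 0.5 mg/mL MTT in HBSS for 2–4 h at 37 °C in the dark. Formazan was solubilised in DMSO, absorbance read at 570 nm, and IC50 determined.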

HeLa [15] = assay: Induction of apoptosis in human HeLa cells assessed as proportion of necrotic cells at 7 uM by AnnexinV-FITC/PI staining based FACS analysis (reference value: 3.4%); format: functional
HeLa [16] = assay: Induction of mitochondrial membrane potential depolarization in human HeLa cells assessed as increase in JC-1 monomers by measuring increase in green fluorescence intensity at 7 to 11 uM incubated for 24 hrs by JC-1 staining based fluorescence microscopic analysis; format: functional, cell-based; conditions: dose 7-11 µM
Outline: (§6)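 HeLa treated for 24 h, then stained with JC-1 dye; red aggregate and green monomer fluorescence imaged on inverted microscope with FITC filter; aggregate-to-monomer ratio calculated relative to control; mean ± SD; scale bar 50 μm.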

HeLa [17] = assay: Induction of mitochondrial membrane potential depolarization in human HeLa cells assessed as decrease in JC-1 aggregate to monomer ratio at 7 to 11 uM incubated for 24 hrs by JC-1 staining based fluorescence microscopic analysis; format: functional, cell-based; conditions: dose 7-11 µM; outline: as §6
HeLa [18] = assay: Induction of apoptosis in human HeLa cells assessed as increase in caspase-9 activation at 7 to 11 uM by fluorometric assay; format: functional, cell-based; conditions: dose 7-11 µM; outline: as §3
HeLa [19] = assay: Induction of apoptosis in human HeLa cells assessed as cells with impaired membrane by measuring increase in pink colour intensity at 7 to 11 uM by APOP staining based microscopy; format: functional, cell-based; conditions: dose 7-11 µM; outline: as §4
HeLa [20] = assay: Induction of cell cycle arrest in human HeLa cells assessed as downregulation of Cyclin A2 protein expression at 7 to 11 uM by western blot analysis; format: functional, cell-based; conditions: dose 7-11 µM; outline: as §1
HeLa [21] = assay: Induction of apoptosis in human HeLa cells assessed as increase in caspase-8 activation at 7 to 11 uM by fluorometric assay; format: functional, cell-based; conditions: dose 7-11 µM; outline: as §3
HeLa [22] = assay: Induction of apoptosis in human HeLa cells assessed as proportion of late apoptotic cells at 7 uM by AnnexinV-FITC/PI staining based FACS analysis (reference value: 14.5%); format: functional
HeLa [23] = assay: Induction of apoptosis in human HeLa cells assessed as proportion of early apoptotic cells at 7 uM by AnnexinV-FITC/PI staining based FACS analysis (reference value: 4.5%); format: functional
HeLa [24] = assay: Induction of apoptosis in human HeLa cells assessed as proportion of viable cells at 7 uM by AnnexinV-FITC/PI staining based FACS analysis (reference value: 77.7%); format: functional
HeLa [25] = assay: Antimetastatic activity in human HeLa cells assessed as downregulation of Ki67 expression at 3 to 6 uM incubated for 24 hrs by DAPI staining based immunofluorescence analysis; format: functional, cell-based; conditions: dose 3-6 µM
Outline: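 HeLa, 7 × 10^3 cells/well, treated at two concentrations for 24 h; fixed in 4% paraformaldehyde 15–30 min at 37 °C, permeabilised with 0.1% Triton-X 10 min, blocked in 5% BSA/PBST 1 h; Ki67 primary antibody overnight, then secondary antibody and DAPI counterstain; fluorescence microscopy imaging, fluorescence intensity quantified; mean ± SD.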

HeLa [26] = assay: Induction of cell cycle arrest in human HeLa cells assessed as proportion of cell accumulation at S phase at 7 uM by propidium iodide staining based flow cytometry (reference value: 15.9%); format: functional
HeLa [27] = assay: Induction of cell cycle arrest in human HeLa cells assessed as proportion of cell accumulation at G2 phase at 7 uM by propidium iodide staining based flow cytometry (reference value: 8.7%); format: functional
HeLa [28] = assay: Induction of cell cycle arrest in human HeLa cells assessed as proportion of cell accumulation at subG0 phase at 7 uM by propidium iodide staining based flow cytometry (reference value: 7.6%); format: functional
HeLa [29] = assay: Induction of apoptosis in human HeLa cells assessed as proportion of late apoptotic cells at 11 uM by AnnexinV-FITC/PI staining based FACS analysis (reference value: 14.5%); format: functional
A549 = assay: Antiproliferative activity against human A549 cells assessed as inhibition of cell growth incubated for 24 hrs by MTT assay; format: functional, cell-based; conditions: A549, 24 h; outline: as §5
HeLa [30] = assay: Antiproliferative activity against human HeLa cells assessed as inhibition of cell growth incubated for 24 hrs by MTT assay; format: functional, cell-based; outline: as §5
HeLa [31] = assay: Induction of cell cycle arrest in human HeLa cells assessed as downregulation of Cdk2 protein expression at 7 to 11 uM by western blot analysis; format: functional, cell-based; conditions: dose 7-11 µM; outline: as §1
HeLa [32] = assay: Induction of apoptosis in human HeLa cells assessed as proportion of viable cells at 11 uM by AnnexinV-FITC/PI staining based FACS analysis (reference value: 77.7%); format: functional
MDA-MB-231 = assay: Antiproliferative activity against human MDA-MB-231 cells assessed as inhibition of cell growth incubated for 24 hrs by MTT assay; format: functional, cell-based; conditions: MDA-MB-231, 24 h; outline: as §5
HeLa [33] = assay: Induction of cell cycle arrest in human HeLa cells assessed as proportion of cell accumulation at G1 phase at 11 uM by propidium iodide staining based flow cytometry (reference value: 67.7%); format: functional
HeLa [34] = assay: Induction of apoptosis in human HeLa cells assessed as DNA fragmentation by measuring less intense peak for deoxyribose variation (1460-65 cm^-1) at 7 to 11 uM incubated for 24 hrs by surface-enhanced Raman spectroscopic analysis; format: functional, cell-based; conditions: dose 7-11 µM; outline: as §2
HeLa [35] = assay: Induction of apoptosis in human HeLa cells assessed as proportion of necrotic cells at 11 uM by AnnexinV-FITC/PI staining based FACS analysis (reference value: 3.4%); format: functional
HeLa [36] = assay: Induction of cell cycle arrest in human HeLa cells assessed as downregulation of Cyclin B1 protein expression at 7 to 11 uM by western blot analysis; format: functional, cell-based; conditions: dose 7-11 µM; outline: as §1

## C[C@@H](C[C@@H](O)[C@@H]1OC1(C)C)[C@@H]1CC[C@]2(C)C3=CC[C@H]4C(C)(C)C(=O)CC[C@]4(C)[C@H]3CC[C@@]12C
HeLa [1]
  Activity: Active
HeLa [2]
  Activity: 6.2%
HeLa [3]
  Activity: 64%
HeLa [4]
  Activity: Active
HeLa [5]
  Activity: Active
HeLa [6]
  fold change (FC): 3
HeLa [7]
  Activity: 39.5%
HeLa [8]
  Activity: Active
[9]
  IC50 at 24 h: 83.3 µM
HeLa [10]
  Activity: Active
HeLa [11]
  Activity: 15.8%
PANC-1
  IC50: 16.5 µM
HeLa [12]
  Activity: 9.8%
HeLa [13]
  Activity: Active
HeLa [14]
  inhibition: Dose-dependent-effect
SiHa
  IC50: 16.2 µM
HeLa [15]
  Activity: 0.7%
HeLa [16]
  Activity: Active
HeLa [17]
  Activity: Active
HeLa [18]
  Activity: Active
HeLa [19]
  Activity: Active
HeLa [20]
  Activity: Active
HeLa [21]
  Activity: Active
HeLa [22]
  Activity: 10.1%
HeLa [23]
  Activity: 50.9%
HeLa [24]
  Activity: 38.3%
HeLa [25]
  Activity: Active
HeLa [26]
  Activity: 4.9%
HeLa [27]
  Activity: 5.4%
HeLa [28]
  Activity: 25.6%
HeLa [29]
  Activity: 50.1%
A549
  IC50: 30.6 µM
HeLa [30]
  IC50: 11.7 µM
HeLa [31]
  Activity: Active
HeLa [32]
  Activity: 29.6%
MDA-MB-231
  IC50: 23.9 µM
HeLa [33]
  Activity: 44.1%
HeLa [34]
  Activity: Active
HeLa [35]
  Activity: 4.5%
HeLa [36]
  Activity: Active
